Laboratory results as given in ChEMBL document CHEMBL4387708, “Enhancement of Benzothiazoles as Pteridine Reductase-1 Inhibitors for the Treatment of Trypanosomatidic Infections” (J Med Chem, 2019).
Values after ≈ are worked out from the molar mass of the structure shown.

What was measured:
[1] = Cytotoxicity against human THP1 cells after 72 hrs by MTT assay; type: cell-based, THP-1; settings: read-out: NOAEL
[2] = Thermodynamic solubility of the compound in phosphate buffered saline/10%DMSO after 24 hrs by spectrophotometric method; type: physicochemical; settings: read-out: Therm_solubility
Method in brief: (§1)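 Over-saturated suspensions (theoretical maximum 100 µg/mL) in water, PBS, PBS + 10% DMSO or PBS + 50% DMSO were stirred at 1200 rpm for 24 h at 25 °C. They were filtered at 0.2 µm and diluted 1:1 with ACN. Concentration was quantified by UV using a molar extinction coefficient determined at 340 nm.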

[3] = Clearance in BALB/c mouse at 20 mg/kg, po by LC-MS analysis; type: ADME, organism-based; settings: in vivo
Method in brief: (§2)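 Snapshot PK in healthy BALB/c mice. Free compound given in 8% DMSO at 1 mg/kg IV or 20 mg/kg per os; for the formulated arm it was solubilized with hydroxypropyl-β-cyclodextrin (50%) and given at 20 mg/kg per os. Plasma levels were quantified by LC-MS on a C18 column with triple-quadrupole ESI detection in positive ion mode.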

[4] = Cytotoxicity against human U2OS cells assessed as reduction in cell number; type: cell-based
Cytochrome P450 2C19 = Cytochrome P450 2C19 (Homo sapiens, UniProt P33261); test: Inhibition of human CYP2C19 expressed in baculovirus infected insect cells using beetle D-luciferin as substrate preincubated for 30 mins followed by NADPH addition and measured after 30 mins by CYP450-Glo assay
Trypanosoma brucei [5] = test: Growth inhibition of Trypanosoma brucei bloodstream forms at 10 uM measured after 72 hrs by resazurin-based fluorescence assay relative to control; type: organism-based; settings: Trypanosoma brucei, read-out: GI
Cytochrome P450 3A4 = Cytochrome P450 3A4 (Homo sapiens, UniProt P08684); test: Inhibition of human CYP3A4 expressed in baculovirus infected insect cells using beetle D-luciferin as substrate preincubated for 30 mins followed by NADPH addition and measured after 30 mins by CYP450-Glo assay
[6] = Thermodynamic solubility of the compound in pure water after 24 hrs by spectrophotometric method; type: physicochemical; settings: read-out: Therm_solubility; method in brief: as §1
[7] = Thermodynamic solubility of the compound in phosphate buffered saline after 24 hrs by spectrophotometric method; type: physicochemical; settings: read-out: Therm_solubility; method in brief: as §1
[8] = Cmax in BALB/c mouse at 1 mg/kg, iv by LC-MS analysis; type: ADME, organism-based; set-up: dose 1 mg/kg, route intravenous; settings: in vivo; method in brief: as §2
[9] = Cmax in BALB/c mouse at 20 mg/kg, po by LC-MS analysis; type: ADME, organism-based; set-up: dose 20 mg/kg, route oral; settings: in vivo; method in brief: as §2
[10] = Thermodynamic solubility of the compound in phosphate buffered saline/50%DMSO after 24 hrs by spectrophotometric method; type: physicochemical; settings: read-out: Therm_solubility; method in brief: as §1
[11] = Clearance in BALB/c mouse at 20 mg/kg, po co-formulated with hydroxypropyl-beta-cyclodextrin by LC-MS analysis; type: ADME, organism-based; settings: in vivo; method in brief: as §2
Cytochrome P450 2D6 = Cytochrome P450 2D6 (Homo sapiens, UniProt P10635); test: Inhibition of human CYP2D6 expressed in baculovirus infected insect cells using beetle D-luciferin as substrate preincubated for 30 mins followed by NADPH addition and measured after 30 mins by CYP450-Glo assay
[12] = Half-life in BALB/c mouse at 20 mg/kg, po co-formulated with hydroxypropyl-beta-cyclodextrin by LC-MS analysis; type: ADME, organism-based; settings: in vivo; method in brief: as §2
[13] = Half-life in BALB/c mouse at 20 mg/kg, po by LC-MS analysis; type: ADME, organism-based; settings: in vivo; method in brief: as §2
[14] = AUC in BALB/c mouse at 20 mg/kg, po co-formulated with hydroxypropyl-beta-cyclodextrin by LC-MS analysis; type: ADME, organism-based; settings: in vivo; method in brief: as §2
Cytochrome P450 1A2 = target: T1, Cytochrome P450 1A2 (Homo sapiens, UniProt P05177); test: Inhibition of human CYP1A2 expressed in baculovirus infected insect cells using beetle D-luciferin as substrate preincubated for 30 mins followed by NADPH addition and measured after 30 mins by CYP450-Glo assay
T1 sequence (P05177 whole entry): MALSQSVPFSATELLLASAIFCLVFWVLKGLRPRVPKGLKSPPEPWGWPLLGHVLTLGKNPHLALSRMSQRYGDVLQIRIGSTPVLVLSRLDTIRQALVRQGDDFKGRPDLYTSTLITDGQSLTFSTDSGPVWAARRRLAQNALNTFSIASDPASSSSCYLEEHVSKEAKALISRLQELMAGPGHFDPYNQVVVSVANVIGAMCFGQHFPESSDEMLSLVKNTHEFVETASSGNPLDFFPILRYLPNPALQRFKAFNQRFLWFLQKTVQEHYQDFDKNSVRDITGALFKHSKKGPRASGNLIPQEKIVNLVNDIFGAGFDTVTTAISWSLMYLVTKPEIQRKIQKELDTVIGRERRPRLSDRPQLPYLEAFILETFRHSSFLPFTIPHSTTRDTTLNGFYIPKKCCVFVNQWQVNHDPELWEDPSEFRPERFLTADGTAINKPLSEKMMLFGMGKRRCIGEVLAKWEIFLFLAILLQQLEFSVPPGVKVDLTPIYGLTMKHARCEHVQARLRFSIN

Trypanosoma brucei [15] = test: Inhibition of N-terminal His-tagged Trypanosoma brucei pteridine reductase 1 at 50 uM using di-hydrobiopterine as substrate measured at 1 min interval for 50 mins in presence of NADPH relative to control
Method in brief: (§3)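 Photometric PTR1 assay with NADPH and dihydrobiopterin substrate. H₄B formation is coupled non-enzymatically to cytochrome c reduction, read as signal increase at 550 nm.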

[16] = target: Voltage-gated inwardly rectifying potassium channel KCNH2 (Homo sapiens, UniProt Q12809); test: Displacement of Tracer Red from human ERG by fluorescence polarization assay
Leishmania infantum = test: Growth inhibition of luciferase expressing Leishmania infantum axenic amastigotes infected in human THP1 cells at 10 uM measured after 72 hrs by steady-glo luminescence assay relative to control; type: organism-based; settings: leishmania infantum, 72 h, 10 µM
Trypanosoma cruzi = test: Growth inhibition of trypomastigote form of Trypanosoma cruzi Y infected in human U2OS cells at 50 uM measured after 72 hrs by DRAQ5 DNA dye based confocal microscopic analysis relative to control; type: organism-based; settings: Trypanosoma cruzi, Y, U2OS, read-out: GI
[17] = Selectivity index ratio of NOAEL for human THP1 cells to EC50 for growth inhibition of Trypanosoma brucei bloodstream forms; type: toxicity; settings: read-out: Selectivity Index
[18] = target: T2, Pteridine reductase 1 (Leishmania major) (UniProt Q01782); test: Inhibition of Leishmania major pteridine reductase 1 at 50 uM using di-hydrobiopterine as substrate in presence of NADPH relative to control; method in brief: as §3
T2 sequence (whole entry): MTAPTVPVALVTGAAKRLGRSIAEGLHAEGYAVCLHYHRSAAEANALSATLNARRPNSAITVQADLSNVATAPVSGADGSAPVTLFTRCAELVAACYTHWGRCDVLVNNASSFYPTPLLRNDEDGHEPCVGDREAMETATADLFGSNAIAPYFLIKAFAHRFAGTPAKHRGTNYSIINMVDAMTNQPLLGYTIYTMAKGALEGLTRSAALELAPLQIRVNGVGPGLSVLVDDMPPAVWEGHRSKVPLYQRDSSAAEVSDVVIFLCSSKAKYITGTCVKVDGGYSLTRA

[19] = Half-life in BALB/c mouse at 1 mg/kg, iv by LC-MS analysis; type: ADME, organism-based; settings: in vivo; method in brief: as §2

Sequence of Voltage-gated inwardly rectifying potassium channel KCNH2 (Q12809 whole entry): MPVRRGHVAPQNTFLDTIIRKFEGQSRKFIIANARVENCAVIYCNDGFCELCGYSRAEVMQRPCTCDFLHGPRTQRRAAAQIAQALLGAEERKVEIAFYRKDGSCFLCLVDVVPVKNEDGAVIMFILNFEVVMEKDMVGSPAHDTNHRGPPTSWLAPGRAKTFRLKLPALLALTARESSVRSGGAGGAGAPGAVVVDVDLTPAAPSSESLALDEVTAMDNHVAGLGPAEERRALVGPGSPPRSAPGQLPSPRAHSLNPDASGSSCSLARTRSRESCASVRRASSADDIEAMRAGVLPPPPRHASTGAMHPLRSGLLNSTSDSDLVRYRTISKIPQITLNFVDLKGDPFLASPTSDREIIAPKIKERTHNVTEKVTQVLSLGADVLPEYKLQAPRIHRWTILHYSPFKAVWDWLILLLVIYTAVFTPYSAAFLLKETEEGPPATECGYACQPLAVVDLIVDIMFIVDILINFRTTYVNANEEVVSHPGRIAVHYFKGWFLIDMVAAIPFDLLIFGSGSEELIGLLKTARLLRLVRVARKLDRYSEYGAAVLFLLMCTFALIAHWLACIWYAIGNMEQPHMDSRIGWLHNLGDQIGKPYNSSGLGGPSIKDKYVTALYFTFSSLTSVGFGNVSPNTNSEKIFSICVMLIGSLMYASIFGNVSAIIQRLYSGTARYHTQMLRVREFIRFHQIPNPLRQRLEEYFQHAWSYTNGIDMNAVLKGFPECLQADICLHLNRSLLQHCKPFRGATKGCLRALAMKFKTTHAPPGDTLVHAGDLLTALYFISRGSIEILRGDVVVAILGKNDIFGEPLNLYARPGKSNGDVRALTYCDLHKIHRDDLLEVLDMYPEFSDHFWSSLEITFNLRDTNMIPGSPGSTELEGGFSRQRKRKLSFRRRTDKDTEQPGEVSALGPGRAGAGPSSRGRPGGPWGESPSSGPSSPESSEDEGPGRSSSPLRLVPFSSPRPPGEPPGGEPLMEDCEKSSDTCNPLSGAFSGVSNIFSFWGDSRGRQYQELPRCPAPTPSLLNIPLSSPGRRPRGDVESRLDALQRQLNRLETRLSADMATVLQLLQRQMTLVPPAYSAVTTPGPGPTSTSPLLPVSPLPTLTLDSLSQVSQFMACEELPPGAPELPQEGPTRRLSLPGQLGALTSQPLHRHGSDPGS
Sequence of Cytochrome P450 2D6 (P10635 whole entry): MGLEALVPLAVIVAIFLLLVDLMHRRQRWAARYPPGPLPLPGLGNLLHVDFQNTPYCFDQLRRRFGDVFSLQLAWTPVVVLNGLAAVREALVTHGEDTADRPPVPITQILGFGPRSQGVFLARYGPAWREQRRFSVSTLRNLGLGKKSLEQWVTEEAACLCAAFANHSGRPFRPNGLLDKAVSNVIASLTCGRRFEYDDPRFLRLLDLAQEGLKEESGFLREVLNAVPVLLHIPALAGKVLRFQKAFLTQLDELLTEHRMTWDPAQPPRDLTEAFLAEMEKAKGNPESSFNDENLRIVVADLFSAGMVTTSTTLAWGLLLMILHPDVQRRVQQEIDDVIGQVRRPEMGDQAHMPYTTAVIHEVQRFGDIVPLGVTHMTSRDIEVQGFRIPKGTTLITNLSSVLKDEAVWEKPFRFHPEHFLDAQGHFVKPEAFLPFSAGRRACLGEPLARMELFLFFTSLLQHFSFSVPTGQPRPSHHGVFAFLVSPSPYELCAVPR
Sequence of Cytochrome P450 2C19 (P33261 whole entry): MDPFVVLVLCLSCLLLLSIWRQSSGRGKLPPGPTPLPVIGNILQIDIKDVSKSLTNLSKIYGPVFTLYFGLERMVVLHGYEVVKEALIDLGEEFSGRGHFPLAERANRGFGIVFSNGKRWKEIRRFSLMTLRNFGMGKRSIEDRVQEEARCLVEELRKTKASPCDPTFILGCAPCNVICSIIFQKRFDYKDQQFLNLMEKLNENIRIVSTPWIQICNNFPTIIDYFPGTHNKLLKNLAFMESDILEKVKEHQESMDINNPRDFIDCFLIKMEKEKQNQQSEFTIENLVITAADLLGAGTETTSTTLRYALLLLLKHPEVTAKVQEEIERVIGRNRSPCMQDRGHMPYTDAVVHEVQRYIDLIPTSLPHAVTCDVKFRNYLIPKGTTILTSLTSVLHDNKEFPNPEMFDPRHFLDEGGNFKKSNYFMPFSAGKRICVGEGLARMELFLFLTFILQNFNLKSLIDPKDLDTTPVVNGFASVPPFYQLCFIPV
Sequence of Cytochrome P450 3A4 (P08684 whole entry): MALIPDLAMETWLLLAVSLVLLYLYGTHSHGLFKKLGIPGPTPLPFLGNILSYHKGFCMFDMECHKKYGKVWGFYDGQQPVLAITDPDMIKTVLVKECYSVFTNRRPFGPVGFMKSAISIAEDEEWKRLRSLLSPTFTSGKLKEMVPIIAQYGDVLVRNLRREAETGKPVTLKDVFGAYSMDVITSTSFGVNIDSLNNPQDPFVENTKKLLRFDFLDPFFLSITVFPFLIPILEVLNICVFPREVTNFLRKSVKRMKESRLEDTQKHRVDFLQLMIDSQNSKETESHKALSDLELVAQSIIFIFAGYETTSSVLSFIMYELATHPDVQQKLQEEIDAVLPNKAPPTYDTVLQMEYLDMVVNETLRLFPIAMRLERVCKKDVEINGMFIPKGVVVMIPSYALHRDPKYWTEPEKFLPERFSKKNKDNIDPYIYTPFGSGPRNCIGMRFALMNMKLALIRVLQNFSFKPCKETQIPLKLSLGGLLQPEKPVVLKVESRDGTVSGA

With Nc1nc2ccc(C(=O)NCc3ccccc3)cc2s1 the MNTC at 72 h [1] was > 25 µM, the solubility thermodynamic at 24 h [2] was > 100 µg/mL and the CL/F [3] was 68 mL/min/kg. The GI50 [4] was > 25 µM, the IC50 (Cytochrome P450 2C19) was > 25 µM and the inhibition at 10 µM (Trypanosoma brucei [5]) was > 60%. For the same molecule, the IC50 (Cytochrome P450 3A4) was > 25 µM, the solubility thermodynamic at 24 h [6] was 13.1 µg/mL (≈ 46.3 µM) and the solubility thermodynamic at 24 h [7] was 10.9 µg/mL (≈ 38.6 µM). The Cmax [8] was 1630 ng/mL, the Cmax [9] was 826 ng/mL and the solubility thermodynamic at 24 h [10] was > 100 µg/mL. For the same molecule, the CL/F [11] was 41 mL/min/kg, the IC50 (Cytochrome P450 2D6) was 10 to 25 µM and the half-life [12] was 34.8 h. The half-life [13] was 43.5 h, the AUC [14] was 7930 ng·h/mL and the IC50 (Cytochrome P450 1A2) was > 25 µM. For the same molecule, the inhibition (Trypanosoma brucei [15]) was > 60%, the IC50 [16] was > 25 µM and the “growth inhibition (GI)” value (Leishmania infantum) was “Non-Toxic”. For the same molecule, the inhibition at 50 µM (Trypanosoma cruzi) was 51.3%, the selectivity ratio [17] was > 10 and the inhibition [18] was > 60%. It also gave a half-life [19] of 3.45 h.
